Measurements: ChEMBL document CHEMBL1140581, “Structure-activity relationship study of [1,2,3]thiadiazole necroptosis inhibitors” (Bioorg Med Chem Lett, 2007)
Active and inactive are the calls of the source. No cut-off for these calls is given here.

Columns and labels:
[1] = tested on: Jurkat; assay: Inhibition of TNF-alpha-induced necroptosis in FADD-deficient human Jurkat T cells after 24 hrs; type: functional, cell-based
In short: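 FADD-deficient human Jurkat T cells at 5×10^5 cells/mL, 24 h at 37 °C, 5% CO2, with 10 ng/mL human TNF-α plus compound at eleven concentrations (0.030–100 μM), each in duplicate. DMSO stocks diluted in DMSO; final DMSO 0.5%. Viability by luminescent ATP assay (CellTiter-Glo), expressed as signal with TNF-α plus compound over signal with compound alone. EC50 from the dose series.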

[2] = tested on: L929; assay: Inhibition of TNF-alpha-induced necroptosis in […] assessed as cell viability at 30 uM after 24 hrs by ATP-based assessement method; type: functional
In short: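 L929 cells given 10 ng/mL human TNF-α for 24 h with compound at 30 μM. ATP-based viability, normalized to compound-only cells without stimulus (100%). N = 2, standard deviation.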

[3] = tested on: L929; assay: Inhibition of zVAD-induced necroptosis in […] assessed as cell viability at 30 uM after 24 hrs by ATP-based assessement method; type: functional
In short: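 L929 cells treated 24 h with 100 μM zVAD.fmk as the necroptotic stimulus, compound at 30 μM. ATP-based viability, normalized to compound-only cells without stimulus (100%). N = 2, standard deviation.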

[4] = tested on: Jurkat; assay: Inhibition of TNF-alpha-induced necroptosis in FADD-deficient human Jurkat T cells assessed as cell viability at 30 uM after 24 hrs by ATP-based assessement method; type: functional
In short: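 FADD-deficient Jurkat cells exposed 24 h to 10 ng/mL human TNF-α with compound at 30 μM. Viability by ATP-based luminescence, normalized to cells given compound without the necroptotic stimulus (set as 100%). N = 2, standard deviation.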

[5] = tested on: Fibroblast; assay: Inhibition of TNFalpha and zVAD-induced necroptosis in SV40-transformed mouse adult lung fibroblasts assessed as cell viability at 30 uM after 24 hrs by ATP-based assessement method; type: functional
In short: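 SV40-transformed mouse adult lung fibroblasts stimulated 24 h with 10 ng/mL human TNF-α plus 100 μM zVAD.fmk, compound at 30 μM. ATP-based viability, normalized to compound-treated cells without stimulus (100%). N = 2, standard deviation.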

Compound	EC50 [1] [µM]	other results
CC(NC(=O)c1snnc1C1CC1)c1c(F)cccc1Cl (stereo not given)	0.4	
C[C@@H](NC(=O)c1snnc1C1CC1)c1c(F)cccc1Cl	> 100	
O=C(NCc1c(F)cccc1Cl)c1snnc1C1CCCC1	1.9	
O=C(NCc1c(F)cccc1Cl)c1cccs1	9.4	
O=C(NCCc1c(F)cccc1Cl)c1snnc1C1CC1	27	
Cc1cccc(Cl)c1CNC(=O)c1snnc1C1CC1	10	
C[C@H](NC(=O)c1snnc1C1CC1)c1c(F)cccc1Cl	0.28	Activity [2]: Active; Activity [3]: inactive; Activity [4]: Active; Activity [5]: Active
O=C(NCc1c(F)cccc1Cl)c1snnc1C1CCCCC1	6	
CN1C(=O)N[C@H](Cc2c[nH]c3c(Cl)cccc23)C1=O		Activity [2]: Active; Activity [3]: Active; Activity [4]: Active; Activity [5]: Active
Cc1ncsc1C(=O)NCc1c(F)cccc1Cl	20	
Fc1cccc(Cl)c1CNCc1snnc1C1CC1	> 100	
CN(Cc1c(F)cccc1Cl)C(=O)c1snnc1C1CC1	16	
N#Cc1cccc(Cl)c1CNC(=O)c1snnc1C1CC1	> 100	
Cc1c(Br)csc1C(=O)NCc1c(F)cccc1Cl	1.3	
Cc1ccsc1C(=O)NC(C)c1c(F)cccc1Cl (stereo not given)	3.9	
O=C(NCc1c(F)cccc1Cl)c1snnc1C1CC1	0.5	
CC(C)(C)c1nnsc1C(=O)NCc1c(F)cccc1Cl	18	
O=C(NCc1c(F)cccc1Cl)c1sccc1C1CC1	5.1	
CCCc1nnsc1C(=O)NCc1c(F)cccc1Cl	4.1	

Compound	EC50 [1] [µM]	other results
Cc1nnsc1C(=O)N(C)Cc1c(F)cccc1Cl	11	
O=C(NCc1cccc2ccccc12)c1snnc1C1CC1	> 100	
CCCCC(NC(=O)c1snnc1C1CC1)c1c(F)cccc1Cl (stereo not given)	> 100	
CCOc1ccsc1C(=O)NCc1c(F)cccc1Cl	> 100	
Cc1nc(-c2ccc(Cl)cc2)sc1C(=O)NCc1c(F)cccc1Cl	> 100	
Cc1ncoc1C(=O)NCc1c(F)cccc1Cl	> 100	
COc1ccccc1CNC(=O)c1snnc1C	> 100	
O=C(NCc1c(F)cccc1Cl)c1sccc1Cl	9.6	
O=C(NCc1c(F)ccc(F)c1Cl)c1snnc1C1CC1	0.52	
Cc1csc(C(=O)NCc2c(F)cccc2Cl)c1Cl	3.9	
O=C(NC(=O)c1c(F)cccc1Cl)c1snnc1C1CC1	> 100	
Cc1nc(C)c(C(=O)NCc2c(F)cccc2Cl)s1	> 100	
CC(C)(NC(=O)c1snnc1C1CC1)c1c(F)cccc1Cl	> 100	
Cc1ccoc1C(=O)NCc1c(F)cccc1Cl	13	
O=C(NC(c1ccccc1)c1c(F)cccc1Cl)c1snnc1C1CC1 (stereo not given)	> 100	
Cc1nnsc1C(=O)NCc1c(F)cccc1F	3.5	
O=C(NCc1ccccc1F)c1snnc1C1CC1	1.5	
O=C(NCc1ccccn1)c1snnc1C1CC1	40	
Cc1nnccc1C(=O)NCc1c(F)cccc1Cl	> 100	

Compound	EC50 [1] [µM]	other results
Cc1nnsc1C(=O)NCc1c(F)cccc1Cl	1	
O=C(NCc1c(Cl)cccc1Cl)c1snnc1C1CC1	6	
COc1ccc([C@H]2C3CCc4ccc(OC)cc4C3=NN2C(C)=O)cc1 (stereo not given in full)		Activity [2]: Active; Activity [3]: inactive; Activity [4]: Active
O=C(NCc1c(F)cccc1F)c1snnc1C1CC1	1.5	
O=C(Nc1c(F)cccc1F)c1snnc1C1CC1	> 100	
Cc1c(S(=O)(=O)c2ccc(Cl)cc2)csc1C(=O)NCc1c(F)cccc1Cl	> 100	
Cc1ccc(C(=O)NCc2c(F)cccc2Cl)s1	3.9	
O=C(NCc1c(F)ccc(Cl)c1F)c1snnc1C1CC1	0.18	
Cc1ccccc1CNC(=O)c1snnc1C	27	
CC(C)c1nnsc1C(=O)NCc1c(F)cccc1Cl	0.58	
O=C(NCc1ncccc1F)c1snnc1C1CC1	9.6	
O=C(NCc1c(F)cccc1C(F)(F)F)c1snnc1C1CC1	> 100	
O=C(NCc1c(F)cccc1Cl)c1snnc1-c1ccccc1	> 100	
Cc1ccsc1C(=O)NCc1c(F)cccc1Cl	7	
Cc1c(C#N)csc1C(=O)NCc1c(F)cccc1Cl	1.2	
O=C(NCc1c(F)cccc1Cl)c1snnc1C1CCC1	0.6	
Cc1csc(C(=O)NCc2c(F)cccc2Cl)c1	3.7	
O=C(NCc1c(Cl)cccc1Oc1ccccc1)c1snnc1C1CC1	> 100	
